Assay results as given in ChEMBL document CHEMBL5107942, “Boron-based hybrids as novel scaffolds for the development of drugs with neuroprotective properties” (RSC Med Chem, 2021).
The source made the active and inactive calls. The rule behind the calls is not given here.

Key:
[1] = tested on: SH-SY5Y; experiment: Antioxidant activity against amyloid beta (1 to 42)-induced Alzheimer's disease model in human SH-SY5Y cells assessed as increase of TAC level at 50 uM by ABTS assay; assay type: functional, cell-based
Method in brief: (§1)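 Differentiated SH-SY5Y cells: grown in DMEM:F12 with 10% FBS, then 10 μg/mL retinoic acid for 5 days, then serum-free medium with 10 μM retinoic acid and 25 ng/mL BDNF. Co-exposed 24 h to Aβ1-42 (20 μM) plus compound. Vehicle 0.1% DMSO. Automated kits on culture samples. TAC: ABTS decolorization at 660 nm, Trolox calibration. TOS: ferrous-to-ferric chelator oxidation, H2O2 calibration, µM H2O2 equivalent/L. n = 6.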

[2] = tested on: SH-SY5Y; experiment: Neuroprotective activity against amyloid beta (1 to 42)-induced Alzheimer's disease model in human SH-SY5Y cells assessed as protection against amyloid beta (1 to 42)-induced nuclear integrity damage at 50 uM incubated for 24 hrs by Hoechst 33258 staining fluorescence microscopy; assay type: functional, cell-based
Method in brief: (§2)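 RA/BDNF-differentiated SH-SY5Y cells incubated 24 h with Aβ1-42 (20 μM) alone or with test agent at 25 or 50 μM. Fixed in 4% paraformaldehyde in PBS, 30 min at 4 °C. Stained with 1 mM Hoechst 33258 for 5 min at room temperature. Nuclear morphology examined by fluorescence microscopy.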

[3] = tested on: SH-SY5Y; experiment: Neuroprotective activity against amyloid beta (1 to 42)-induced Alzheimer's disease model in human SH-SY5Y cells assessed as inhibition of apoptosis at 25 uM incubated for 24 hrs by Hoechst 33258 staining fluorescence microscopy; assay type: functional, cell-based; method in brief: as §2
[4] = tested on: SH-SY5Y; experiment: Neuroprotective activity against amyloid beta (1 to 42)-induced Alzheimer's disease model in human SH-SY5Y cells assessed as decrease in AChE activity at 25 uM incubated for 24 hrs by Colorimetric assay; assay type: functional; set-up: scale not given: the % may be the effect or the level left
Method in brief: (§3)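 SH-SY5Y cells grown in DMEM:F12 with 10% FBS, differentiated with retinoic acid for 5 days, then serum-free medium with 10 μM retinoic acid plus 25 ng/mL BDNF, used within 10 days. Co-treated with 20 μM Aβ1-42 for 24 h; DMSO ≤0.1% vehicle. Cells lysed 15 min at room temperature, centrifuged; AChE measured in supernatant by colorimetric kit at 410 nm.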

[5] = tested on: SH-SY5Y; experiment: Neuroprotective activity against amyloid beta (1 to 42)-induced Alzheimer's disease model in human SH-SY5Y cells assessed as decrease in AChE activity at 50 uM incubated for 24 hrs by Colorimetric assay; assay type: functional; set-up: scale not given: the % may be the effect or the level left; method in brief: as §3
[6] = tested on: SH-SY5Y; experiment: Neuroprotective activity against amyloid beta (1 to 42)-induced neurotoxicity in human SH-SY5Y cells assessed as increase in cell viability at 50 uM incubated for 24 hrs by MTT assay; assay type: functional
Method in brief: (§4)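 Differentiated SH-SY5Y cells co-treated 24 h with compound (0.1–100 μM) and Aβ1-42 (20 μM). Vehicle 0.1% DMSO; 1% Triton X positive control. MTT added for 3 h at 37 °C, formazan dissolved in DMSO, absorbance read at 570 nm. Mean ± SD from at least six independent experiments.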

[7] = tested on: SH-SY5Y; experiment: Neuroprotective activity against amyloid beta (1 to 42)-induced Alzheimer's disease model in human SH-SY5Y cells assessed as protection against amyloid beta (1 to 42)-induced nuclear integrity damage at 25 uM incubated for 24 hrs by Hoechst 33258 staining fluorescence microscopy; assay type: functional, cell-based; method in brief: as §2
[8] = Induction of DNA damage in human blood assessed as increase in 8-OH-dG level at 0.1 to 100 uM incubated for 24 hrs; assay type: toxicity, tissue-based; conditions: dose 0.1-100 µM
Method in brief: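 Heparinized human peripheral blood cultured with phytohemagglutinin in PB-MAX medium, with compounds added at culture start. 8-OH-dG measured by competitive ELISA (8-OH-dG–AChE conjugate competing for monoclonal antibody). Detects free and DNA-incorporated 8-OH-dG. Read at 405–420 nm.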

[9] = tested on: SH-SY5Y; experiment: Neuroprotective activity against amyloid beta (1 to 42)-induced Alzheimer's disease model in human SH-SY5Y cells assessed as inhibition of apoptosis at 50 uM incubated for 24 hrs by Hoechst 33258 staining fluorescence microscopy; assay type: functional, cell-based; method in brief: as §2
[10] = tested on: SH-SY5Y; experiment: Neuroprotective activity against amyloid beta (1 to 42)-induced neurotoxicity in human SH-SY5Y cells assessed as increase in cell viability at 100 uM incubated for 24 hrs by MTT assay; assay type: functional; method in brief: as §4
[11] = tested on: SH-SY5Y; experiment: Antioxidant activity against amyloid beta (1 to 42)-induced Alzheimer's disease model in human SH-SY5Y cells assessed as increase of TAC level at 25 uM by ABTS assay; assay type: functional, cell-based; method in brief: as §1
[12] = tested on: SH-SY5Y; experiment: Neuroprotective activity against amyloid beta (1 to 42)-induced neurotoxicity in human SH-SY5Y cells assessed as increase in cell viability at 100 uM incubated for 24 hrs by LDH release assay; assay type: functional
Method in brief: (§5)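 Differentiated SH-SY5Y cells exposed 24 h to compound with Aβ1-42 (20 μM). Supernatant mixed 1:1 with LDH reaction mixture and held 30 min at room temperature. Lactate-to-pyruvate conversion with NAD+ reduction read as absorbance at 490 nm. Mean ± SD, at least six independent experiments.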

[13] = tested on: SH-SY5Y; experiment: Antioxidant activity against amyloid beta (1 to 42)-induced Alzheimer's disease model in human SH-SY5Y cells assessed as decrease of TOS level at 50 uM; assay type: functional, cell-based; method in brief: as §1
[14] = tested on: SH-SY5Y; experiment: Neuroprotective activity against amyloid beta (1 to 42)-induced Alzheimer's disease model in human SH-SY5Y cells assessed as reduction in necrosis rate at 25 to 50 uM incubated for 24 hrs by Annexin V-FITC/propidium iodide staining flow cytometry; assay type: functional, cell-based; conditions: dose 25-50 µM, DDE = dose-dependent effect
Method in brief: (§6)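 Differentiated SH-SY5Y cells given 24 h Aβ1-42 (20 μM) with or without compound. 5 x 10^4 cells pelleted and resuspended in 1X binding buffer. Annexin V-FITC and PI added, 5 min in the dark, then fixed in 4% paraformaldehyde. Flow cytometry sorted cells into viable, early apoptotic, late apoptotic/necrotic and necrotic fractions.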

[15] = tested on: SH-SY5Y; experiment: Neuroprotective activity against amyloid beta (1 to 42)-induced neurotoxicity in human SH-SY5Y cells assessed as increase in cell viability at 25 uM incubated for 24 hrs by LDH release assay; assay type: functional; method in brief: as §5
[16] = tested on: SH-SY5Y; experiment: Neuroprotective activity against amyloid beta (1 to 42)-induced neurotoxicity in human SH-SY5Y cells assessed as increase in cell viability at 25 uM incubated for 24 hrs by MTT assay; assay type: functional; method in brief: as §4
[17] = tested on: SH-SY5Y; experiment: Antioxidant activity against amyloid beta (1 to 42)-induced Alzheimer's disease model in human SH-SY5Y cells assessed as decrease of TOS level at 25 uM; assay type: functional, cell-based; method in brief: as §1
[18] = tested on: SH-SY5Y; experiment: Neuroprotective activity against amyloid beta (1 to 42)-induced neurotoxicity in human SH-SY5Y cells assessed as increase in cell viability at 50 uM incubated for 24 hrs by LDH release assay; assay type: functional; method in brief: as §5
[19] = tested on: SH-SY5Y; experiment: Neuroprotective activity against amyloid beta (1 to 42)-induced Alzheimer's disease model in human SH-SY5Y cells assessed as reduction in necrosis rate incubated for 24 hrs by Annexin V-FITC/propidium iodide staining flow cytometry; assay type: functional; set-up: scale not given: the % may be the effect or the level left; method in brief: as §6
[20] = tested on: SH-SY5Y; experiment: Neuroprotective activity against amyloid beta (1 to 42)-induced neurotoxicity in human SH-SY5Y cells assessed as increase in cell viability at 0.1 to 100 uM incubated for 24 hrs by MTT assay; assay type: functional, cell-based; conditions: dose 0.1-100 µM; method in brief: as §4
[21] = Genotoxicity in human blood assessed as frequency of sister chromatid exchange at 0.1 to 100 uM by BrdU/Giemsa staining based fluorescence assay; assay type: toxicity, tissue-based; conditions: dose 0.1-100 µM
Method in brief: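 Human peripheral blood cultured in PB-MAX karyotyping medium with phytohemagglutinin; compounds added just before incubation. BrdU added; demecolcine at 70 h 30 min. Then 0.075 M KCl hypotonic treatment, methanol/acetic acid (3:1) fixation, slides aged 3 days, fluorescence plus Giemsa staining. 25 second-division metaphases (42–46 chromosomes) scored per condition; result given as SCEs/cell.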

| Structure (SMILES) | Activity [1] | Activity [2] | Activity [3] | Activity [4] [%] | Activity [5] [%] | Activity [6] [%] | Activity [7] | Activity [8] | Activity [9] | Activity [10] [%] | Activity [11] | Activity [12] [%] | Activity [13] | Activity [14] | Activity [15] [%] | Activity [16] [%] | Activity [17] | Activity [18] [%] | Activity [19] [%] | Activity [20] | also measured |
| --- | --- | --- | --- | --- | --- | --- | --- | --- | --- | --- | --- | --- | --- | --- | --- | --- | --- | --- | --- | --- | --- |
| CC1(C)C2CC3OB(CNC(=O)CCCC[C@H]4CCSS4)O[C@]3(C)C1C2 (stereo partly drawn) | Active | Active | Active | 18.77 | 22.96 | 29.94 | Active | Non-Toxic | Active | 32.92 | Active | 70.65 | Active | Dde | 62.91 | 25.14 | Active | 67.37 | 68.38 | Active | Activity [21]: Non-Toxic |
| O=C(O)CCCCC1CCSS1 (stereo not drawn) [LIPOIC ACID, ALPHA] | Active | Active | Active | 13.17 | 16.66 | 19.01 | Active | Non-Toxic | Active | 20.73 | Active | 59.86 | Active | Dde | 53.05 | 14.78 | Active | 58.68 | 65.97 | Active | Activity [21]: Non-Toxic |
| CC12CC3CC(C)(C1)CC(N)(C3)C2 [MEMANTINE] | Active | Active | Active | 14.57 | 19.47 | 19.38 | Active | Non-Toxic | Active | 17.08 | Active | 57.28 | Active | Dde | 56.81 | 17.27 | Active | 59.15 | 61.67 | Active | Activity [21]: Non-Toxic |
